# Experimental data pooled from the literature.
# Lines come from different studies, so protocols differ.
# Target: Mitogen-activated protein kinase kinase kinase 11 (MAP3K11, Homo sapiens, UniProt Q16584)
Structure (SMILES),test,setting,endpoint,result
O=C(NCCCNc1nc(Nc2cccc(NC(=O)N3CCCC3)c2)ncc1C1CC1)C1CCC1,"enzyme activity, inhibitor, radiometric",1 µM,remaining activity,27%
Nc1ncnc2occ(-c3ccc(NC(=O)Nc4cc(C(F)(F)F)ccc4F)cc3)c12,"cell-free assay, inhibitor",20 µM,remaining signal,2.9%
NS(=O)(=O)c1ccc(CNc2nc(Nc3cccc(CN4CCOCC4)c3)ncc2Br)cc1,"enzyme activity, inhibitor, radiometric",1 µM,remaining activity,34%
Cc1ccc(C(=O)NCc2ccsc2)cc1C#Cc1cn(C(C)C)c2ncnc(N)c12,"enzyme activity, inhibitor",1 µM,activity vs control,8%
Cn1nc(C(=O)NCc2ccc(C(=O)O)cc2)cc1-c1ccc2[nH]ccc2c1,"cell-free assay, competition with immobilised ligand",0.1 µM,remaining binding,87%
Cc1nn(CC(F)(F)F)cc1Nc1nccc(NCCCNC(=O)C2CCC2)n1,"enzyme activity, inhibitor, radiometric",1 µM,remaining activity,106%
O=C(NCc1ncc(C(F)(F)F)cc1Cl)c1ccc2c(c1)C1(CCS(=O)(=O)CC1)[C@@H](C1CC1)N2S(=O)(=O)c1ccc(F)cc1,"cell-free assay, competition with immobilised ligand",1 µM,remaining binding,100%
Cc1nn(CC(F)(F)F)cc1Nc1ncc(C2CC2)c(NCCCNC(=O)C2CCC2)n1,"enzyme activity, inhibitor, radiometric",1 µM,remaining activity,94%
Cc1c(C(=O)O)cc(-c2ccc(C3CCNCC3)cc2)c2ccc(-c3ccc(C(F)(F)F)cc3)cc12,"binding, competition with immobilised ligand",1 µM,remaining binding,100%
CN1CCc2cc(Nc3ncc(C4CC4)c(NCCCNC(=O)C4CCC4)n3)ccc2C1,"enzyme activity, inhibitor, radiometric",1 µM,remaining activity,44%
CC/C(=N\NC(=O)NCc1cccc(O)c1)c1ccc(O)c(C)c1O,"enzyme activity, inhibitor",0.1 µM,inhibition,9.4%
CCOCCn1cc(C(=O)Nc2ccc(-n3nc(-c4cccnc4)cc3C(F)(F)F)cn2)ccc1=O,"cell-free assay, competition with immobilised ligand",1 µM,remaining binding,100%
COc1ccc(COc2ccc(Cc3cnc(N)nc3N)cc2OC)cc1,cell-free assay,0.5 µM,remaining signal,101%
Cc1nn(CC(F)(F)F)cc1Nc1ncc(Br)c(NCCc2cnc[nH]2)n1,"enzyme activity, inhibitor, radiometric",1 µM,remaining activity,60%
N#CCCc1ccc2c(c1)-c1[nH]c3ccc([N+](=O)[O-])cc3c1CC(=O)N2,cell-free assay,0.5 µM,remaining signal,18.4%
CCC(=O)N[C@@H]1CC[C@H](C(=O)N(C)c2ccc(-c3nc4ccccc4o3)cc2)C1,"cell-free assay, competition with immobilised ligand",1 µM,remaining binding,100%
O=C1Nc2ccc(Cl)cc2C1=Cc1cc(Cl)c(O)c(Cl)c1,cell-free assay,0.5 µM,remaining signal,60.4%
C[C@H]1CCN(c2nccc(-c3cnn4ncccc34)n2)C1,binding,1 µM,remaining binding,93%
